We go through 21 molecules from ChEMBL document CHEMBL3351720, “Design, synthesis and evaluation of benzoisothiazolones as selective inhibitors of PHOSPHO1” (Bioorg Med Chem Lett, 2014).

Series [1] concerns the target T1, Phosphoethanolamine/phosphocholine phosphatase (Homo sapiens, UniProt Q8TCT1).
T1 sequence (Q8TCT1 whole entry): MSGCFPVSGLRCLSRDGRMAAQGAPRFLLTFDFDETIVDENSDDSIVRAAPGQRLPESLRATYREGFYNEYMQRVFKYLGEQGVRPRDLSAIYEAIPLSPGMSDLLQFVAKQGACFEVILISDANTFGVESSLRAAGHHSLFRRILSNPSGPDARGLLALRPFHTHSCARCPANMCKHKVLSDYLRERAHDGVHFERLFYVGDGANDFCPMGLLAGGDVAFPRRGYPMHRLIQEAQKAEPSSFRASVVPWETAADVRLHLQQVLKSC
As to the kind of experiment: Inhibition of PHOSPHO1 phosphoethanolamine activity (unknown origin) assessed as amount of inorganic phosphate release after 30 mins.

The next series deals with T2, Phosphomannomutase 2 (Homo sapiens, UniProt O15305).
T2 sequence (O15305 whole entry): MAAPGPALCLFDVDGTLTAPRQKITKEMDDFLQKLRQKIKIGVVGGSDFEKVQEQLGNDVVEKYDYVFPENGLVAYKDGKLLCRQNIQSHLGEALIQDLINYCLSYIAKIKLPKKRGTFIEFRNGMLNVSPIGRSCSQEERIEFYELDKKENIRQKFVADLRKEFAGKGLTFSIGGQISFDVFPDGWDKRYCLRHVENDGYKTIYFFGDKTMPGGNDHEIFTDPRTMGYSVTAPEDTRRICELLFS
In words: Inhibition of PMM2 (unknown origin).

Series [2] has as its target T3, Mannose-6-phosphate isomerase (Homo sapiens, UniProt P34949).
T3 sequence (P34949 whole entry): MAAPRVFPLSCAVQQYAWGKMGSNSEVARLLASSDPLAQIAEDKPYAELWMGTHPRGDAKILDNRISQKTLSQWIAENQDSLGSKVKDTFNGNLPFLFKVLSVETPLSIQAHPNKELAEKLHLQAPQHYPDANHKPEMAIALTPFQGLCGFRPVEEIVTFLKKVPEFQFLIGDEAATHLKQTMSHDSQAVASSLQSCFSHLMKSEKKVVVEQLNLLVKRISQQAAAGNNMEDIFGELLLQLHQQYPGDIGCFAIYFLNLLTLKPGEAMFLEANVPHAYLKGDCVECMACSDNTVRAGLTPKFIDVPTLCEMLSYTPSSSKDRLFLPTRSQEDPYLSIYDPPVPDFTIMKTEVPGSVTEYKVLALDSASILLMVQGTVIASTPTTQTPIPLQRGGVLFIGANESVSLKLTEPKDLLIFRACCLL
In words: Inhibition of phosphomannose isomerase (unknown origin).

Series [3] can be described thus: Metabolic stability in mouse liver microsomes measured at 1 uM after 1 hr at pH 7.4 by LC-MS/MS analysis. In kind it is ADME. Particulars: read-out: Stability. In outline:
(§1)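 Stability of each analogue was reported as % of compound remaining. For liver microsomes this was after 1 hr, with runs with and without NADPH. For plasma this was after 3 hrs in plasma mixed 1:1 with 1× PBS, pH 7.4. Both human and mouse matrices were used.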
In general terms: Liver microsomes are a subcellular fraction often used to study metabolism.

Series [4] can be described thus: Aqueous solubility of the compound in pH 6.2 pION buffer by UV kinetic solubility method. Format: physicochemical. In outline:
(§2)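 Kinetic solubility in pION's buffer at pH 5.0, 6.2 or 7.4, reported in µg/ml. Part of an in vitro ADME panel.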

Series [5] in a line: Permeability of the compound at donor pH 6.2 and acceptor pH 7.4 by PAMPA. In kind it is ADME. In outline:
(§3)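 PAMPA with the acceptor compartment at pH 7.4 and the donor at pH 5.0, 6.2 or 7.4. Permeability reported as ×10^-6 cm/s. Part of an in vitro ADME panel.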
(PAMPA measures passive passage across an artificial lipid membrane.)

A short description of series [6]: Metabolic stability in human plasma assessed as compound remaining at 1 x pH7.4 PBS measured at 3 hrs by LC-MS/MS analysis. Format: ADME, cell-free. The settings on record: pH 7.4, read-out: Stability. In outline: as §1
Series [7] can be described thus: Cytotoxicity against human Fa2N-4 cells after 24 hrs by ATP-lite 1-step assay. In kind it is cell-based. Particulars: fa2n-4, 24 h, read-out: LC50 (the source's name).
The nature of series [8]: Plasma protein binding in human at 10 uM by LC-MS analysis. In kind it is ADME, cell-free. Particulars: read-out: PPB (converted). In outline: (§4)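 Read-out was % of compound bound in human or mouse plasma, each tested at 1 µM and 10 µM.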
The nature of series [9]: Metabolic stability in human plasma assessed as compound remaining at 1:1 1 x pH7.4 PBS measured at 3 hrs by LC-MS/MS analysis. In kind it is ADME, cell-free. The settings on record: pH 7.4, read-out: Stability. Put shortly: as §1
Series [10] is described as follows: Permeability of the compound at donor pH 7.4 and acceptor pH 7.4 by PAMPA. Format: ADME. In outline:
as §3

A short description of series [11]: Aqueous solubility of the compound in pH 5 pION buffer by UV kinetic solubility method. Format: physicochemical. Put shortly: as §2
Series [12] in a line: Plasma protein binding in mouse at 1 uM by LC-MS analysis. In kind it is ADME, cell-free. The settings on record: read-out: PPB (converted). In outline: as §4
Series [13] is described as follows: Plasma protein binding in mouse at 10 uM by LC-MS analysis. In kind it is ADME, cell-free. The settings on record: read-out: PPB (converted). In outline: as §4
Series [14] in a line: Aqueous solubility of the compound in pH 7.4 pION buffer by UV kinetic solubility method. Format: physicochemical. In outline: as §2
Series [15] is described as follows: Permeability of the compound at donor pH 5.0 and acceptor pH 7.4 by PAMPA. Format: ADME. In outline:
as §3

The nature of series [16]: Metabolic stability in mouse plasma assessed as compound remaining at 1:1 1 x pH7.4 PBS measured at 3 hrs by LC-MS/MS analysis. In kind it is ADME, cell-free. Particulars: pH 7.4, read-out: Stability. Put shortly:
as §1

The nature of series [17]: Metabolic stability in mouse plasma assessed as compound remaining at 1 x pH7.4 PBS measured at 3 hrs by LC-MS/MS analysis. In kind it is ADME, cell-free. The settings on record: pH 7.4, read-out: Stability. In outline:
as §1

Series [18] can be described thus: Metabolic stability in human liver microsomes measured at 1 uM after 1 hr at pH 7.4 by LC-MS/MS analysis. Format: ADME. Particulars: read-out: Stability. Put shortly:
as §1

Series [19] can be described thus: Plasma protein binding in human at 1 uM by LC-MS analysis. Format: ADME, cell-free. The settings on record: read-out: PPB (converted). Put shortly:
as §4

The nature of series [20]: Metabolic stability in human liver microsomes measured at 1 uM after 1 hr at pH 7.4 by LC-MS/MS analysis in absence of NADPH. Particulars: read-out: Stability. In kind it is ADME. In outline:
as §1

The nature of series [21]: Metabolic stability in mouse liver microsomes measured at 1 uM after 1 hr at pH 7.4 by LC-MS/MS analysis in absence of NADPH. Format: ADME. The settings on record: read-out: Stability. In outline:
as §1

In brackets after ≈: the same amount, converted by molar mass.

On to `Cc1ccc(-n2sc3ccccc3c2=O)cc1`, for which the figures for the IC50 (in series [1]; against Phosphomannomutase 2; in [2]) were 1.3 µM, greater than 30 µM and 3.9 µM, respectively.
In the case of `O=c1c2ccccc2sn1-c1cc(S(=O)(=O)N2CCOCC2)ccc1N1CCCC1`, in series [1], the IC50 was determined as 7.5 µM.
Take `CN(C)S(=O)(=O)c1cccc(-n2sc3ccccc3c2=O)c1`: the values for the remaining at 1 h, 1 µM in series [3] and in series [18] were 100% and 72.4%, respectively. Moreover, the kinetic solubility worked out at 24.6 µg/mL (≈ 73.6 µM) in series [4], 23.4 µg/mL (≈ 70 µM) in series [11] and 23.8 µg/mL (≈ 71.2 µM) in [14]. Also, the permeability in series [5] was found to be 817 ×10⁻⁶ cm/s; in series [10], 777 ×10⁻⁶ cm/s; in series [15], 781 ×10⁻⁶ cm/s. Besides, the remaining at 3 h in [6] came out at 11.4%; in series [9] it was 32.3%; in [16] it was 40%; in series [17], 65.3%. The CC50 in [7] is greater than 50 µM. Further, the results for the fraction unbound at 10 µM in series [8] and in series [13] were 0.435 and 0.659, respectively. Also, the fraction unbound at 1 µM in series [12] is 0.644.
Turning to `O=C(O)c1cccc(-n2sc3ccccc3c2=O)c1`, the remaining at 1 h, 1 µM in [3] and in [18] was 100% throughout. For the same molecule, the kinetic solubility in series [4], in series [11] and in series [14] was greater than 27 µg/mL each time. The values for the permeability in [5], in series [10] and in [15] were 18 ×10⁻⁶ cm/s, less than 4.4 ×10⁻⁶ cm/s and 157 ×10⁻⁶ cm/s, respectively. Also, the remaining at 3 h stood at 50.2% in series [6], 55.5% in series [9], 71.2% in [16] and 100% in series [17]. Besides, in [7], the CC50 was greater than 50 µM. The fraction unbound at 10 µM was 0.406 in series [8] and 0.699 in [13]. Also, the fraction unbound at 1 µM in series [12] was 0.812.
Turning to `COC(=O)c1cccc(-n2sc3ccccc3c2=O)c1`, the remaining at 1 h, 1 µM in series [3] was determined as 45.9%; in series [20] it was 31.5%; in [18], 72.4%; in series [21] it was 44.6%. The results for the kinetic solubility in [4], in [11] and in [14] were 18.9 µg/mL (≈ 66.2 µM), 12.6 µg/mL (≈ 44.2 µM) and 20.8 µg/mL (≈ 72.9 µM), respectively. The permeability in series [5] was found to be 1231 ×10⁻⁶ cm/s; in [10], 1300 ×10⁻⁶ cm/s; in series [15] it was 1294 ×10⁻⁶ cm/s. Besides, the remaining at 3 h in series [6] is 15.4%; in [9], 49.3%; in [16], 55.2%; in [17], 59.6%. The fraction unbound at 1 µM was 0.588 in [19] and 0.52 in [12]. The CC50 in [7] is greater than 50 µM. The fraction unbound at 10 µM in [8] was 0.427; in [13], 0.624. Besides, 12 µM corresponded to half-maximal inhibition at Phosphomannomutase 2 (IC50).
On to `O=c1c2ccccc2sn1-c1cc(S(=O)(=O)N2CCOCC2)ccc1N1CCOCC1`, for which, in series [1], the IC50 came to 1.2 µM.
The molecule `Cc1ccc(-n2sc3ccccc3c2=O)cc1S(=O)(=O)N1CCCCC1` registered an IC50 at Phosphomannomutase 2 of 11 µM.
As to `Cc1ccc(C)c(-n2sc3ccccc3c2=O)c1`, the IC50 in series [1] is 4 µM; against Phosphomannomutase 2 it was greater than 20 µM.
For the molecule `O=c1c2ccccc2sn1-c1ccc(F)cc1`, the IC50 against Phosphomannomutase 2 was greater than 20 µM; in [2], 3.4 µM.
At Phosphomannomutase 2, `O=c1c2ccccc2sn1-c1cccc(Cl)c1` gave a 50% inhibitory concentration (IC50) greater than 30 µM.
On Phosphomannomutase 2, `Cc1cccc(-n2sc3ccccc3c2=O)c1` had a half-maximal inhibitory concentration (IC50) greater than 20 µM.
In the case of `Cc1cccc(-n2sc3cc(F)ccc3c2=O)c1C`, the IC50 in series [1] was 4.7 µM; against Phosphomannomutase 2 it was greater than 20 µM; in series [2], 9.9 µM.
The corresponding values for `O=c1c2ccc(F)cc2sn1-c1ccccc1` are 0.79 µM, greater than 50 µM and 1.3 µM.
With `COc1ccc(-n2sc3cc(F)ccc3c2=O)cc1`, the 50% inhibitory concentration (IC50) in series [1] was 6.7 µM; at Phosphomannomutase 2, greater than 10 µM.
`O=c1c2ccccc2sn1-c1ccc(Cl)c(S(=O)(=O)N2CCOCC2)c1`: the IC50 against Phosphomannomutase 2 was 63 µM.
As to `CCN(CC)S(=O)(=O)c1cccc(-n2sc3ccccc3c2=O)c1`, the IC50 was greater than 100 µM against Phosphomannomutase 2 and greater than 50 µM in series [2].
Consider `CN(C)c1ccc(-n2sc3ccccc3c2=O)cc1`, for which the IC50 was greater than 30 µM at Phosphomannomutase 2 and 8.4 µM in series [2].
For `CCOC(=O)c1ccc(-n2sc3ccccc3c2=O)cc1` the same measures were greater than 50 µM and 23 µM.
As for `Cc1ccc(C)c(-n2sc3cc(F)ccc3c2=O)c1`, in series [1], the half-inhibitory concentration (IC50) was determined as 3.3 µM.
For the molecule `O=c1c2ccccc2sn1-c1ccc(F)c(Cl)c1`, the IC50 against Phosphomannomutase 2 is greater than 100 µM; in series [2], greater than 50 µM.
As for `O=c1c2ccc(F)cc2sn1-c1ccc(F)cc1`, the values for the IC50 (in series [1]; on Phosphomannomutase 2; in series [2]) were greater than 10 µM, greater than 50 µM and 3.6 µM, respectively.

For orientation: IC50 means the concentration that gives 50% inhibition. In general, kinetic solubility refers to solubility judged after dilution from a stock solution rather than from solid.
